From ChEMBL document CHEMBL4052804, “Design and synthesis of piperazine acetate podophyllotoxin ester derivatives targeting tubulin depolymerization as new anticancer agents” (Bioorg Med Chem Lett, 2017)
Activity calls are given as the source filed them. The rule behind the calls is not given here.

Columns and labels:
[1] = system: HeLa; test: Cytotoxicity against human HeLa cells after 24 hrs by MTT assay; type: functional, cell-based
Procedure, shortened: (§1)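 In vitro antiproliferative screen by MTT assay against human MCF-7 breast, HeLa cervical, A549 lung adenocarcinoma and HepG-2 hepatoma cells. Output is the IC50.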

[2] = system: MCF7; test: Cytotoxicity against human MCF7 cells after 24 hrs by MTT assay; type: functional, cell-based; details: MCF7, 24 h; procedure, shortened: as §1
[3] = system: HepG2; test: Cytotoxicity against human HepG2 cells after 24 hrs by MTT assay; type: functional, cell-based; details: HepG2, 24 h; procedure, shortened: as §1
[4] = system: L02; test: Cytotoxicity against human L02 cells after 24 hrs by MTT assay; type: cell-based; details: L02, 24 h
Procedure, shortened: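 Normal human liver L02 cells were tested at multiple concentrations in an MTT assay. Output is the median cytotoxic concentration (CC50).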

[5] = system: MCF7; test: Cell cycle arrest in human MCF7 cells assessed as accumulation at G1 phase at 0.3 uM after 12 hrs by propidium iodide staining based flow cytometric method (reference value: 58.69 to 62.23%); type: functional
[6] = system: MCF7; test: Cell cycle arrest in human MCF7 cells assessed as accumulation at S phase at 0.3 uM after 12 hrs by propidium iodide staining based flow cytometric method (reference value: 27.63 to 32.34%); type: functional
[7] = system: MCF7; test: Cell cycle arrest in human MCF7 cells assessed as accumulation at S phase at 0.6 uM after 12 hrs by propidium iodide staining based flow cytometric method (reference value: 27.63 to 32.34%); type: functional
[8] = system: MCF7; test: Cell cycle arrest in human MCF7 cells assessed as accumulation at G2/M phase at 0.6 uM after 12 hrs by propidium iodide staining based flow cytometric method (reference value: 5.43 to 13.68%); type: functional
[9] = system: MCF7; test: Cell cycle arrest in human MCF7 cells assessed as accumulation at S phase at 0.9 uM after 12 hrs by propidium iodide staining based flow cytometric method (reference value: 27.63 to 32.34%); type: functional
[10] = system: MCF7; test: Cell cycle arrest in human MCF7 cells assessed as accumulation at G2/M phase at 0.9 uM after 12 hrs by propidium iodide staining based flow cytometric method (reference value: 5.43 to 13.68%); type: functional
[11] = system: MCF7; test: Cell cycle arrest in human MCF7 cells assessed as accumulation at G1 phase at 0.6 uM after 4 hrs by propidium iodide staining based flow cytometric method (reference value: 60.19 to 60.87%); type: functional
[12] = system: MCF7; test: Cell cycle arrest in human MCF7 cells assessed as accumulation at S phase at 0.6 uM after 4 hrs by propidium iodide staining based flow cytometric method (reference value: 29.55 to 32.22%); type: functional
[13] = system: MCF7; test: Cell cycle arrest in human MCF7 cells assessed as accumulation at G2/M phase at 0.6 uM after 4 hrs by propidium iodide staining based flow cytometric method (reference value: 7.59 to 9.58%); type: functional
[14] = system: MCF7; test: Cell cycle arrest in human MCF7 cells assessed as accumulation at G1 phase at 0.6 uM after 8 hrs by propidium iodide staining based flow cytometric method (reference value: 60.19 to 60.87%); type: functional
[15] = system: MCF7; test: Cell cycle arrest in human MCF7 cells assessed as accumulation at S phase at 0.6 uM after 8 hrs by propidium iodide staining based flow cytometric method (reference value: 29.55 to 32.22%); type: functional
[16] = system: MCF7; test: Cell cycle arrest in human MCF7 cells assessed as accumulation at G2/M phase at 0.6 uM after 8 hrs by propidium iodide staining based flow cytometric method (reference value: 7.59 to 9.58%); type: functional
[17] = system: MCF7; test: Cell cycle arrest in human MCF7 cells assessed as accumulation at G1 phase at 0.6 uM after 16 hrs by propidium iodide staining based flow cytometric method (reference value: 60.19 to 60.87%); type: functional
[18] = system: MCF7; test: Cell cycle arrest in human MCF7 cells assessed as accumulation at S phase at 0.6 uM after 16 hrs by propidium iodide staining based flow cytometric method (reference value: 29.55 to 32.22%); type: functional
[19] = system: MCF7; test: Cell cycle arrest in human MCF7 cells assessed as accumulation at G2/M phase at 0.6 uM after 16 hrs by propidium iodide staining based flow cytometric method (reference value: 7.59 to 9.58%); type: functional
[20] = system: MCF7; test: Induction of apoptosis in human MCF7 cells assessed as viable cells at 2 uM after 24 hrs by Annexin-V-FITC/propidium iodide staining based flow cytometric method (reference value: 91.6 to 92.7%); type: functional; details: MCF7, 24 h, read-out: Activity
[21] = system: MCF7; test: Induction of apoptosis in human MCF7 cells assessed as early apoptotic cells at 2 uM after 24 hrs by Annexin-V-FITC/propidium iodide staining based flow cytometric method (reference value: 2.36 to 2.86%); type: functional
[22] = system: MCF7; test: Induction of apoptosis in human MCF7 cells assessed as late apoptotic cells at 2 uM after 24 hrs by Annexin-V-FITC/propidium iodide staining based flow cytometric method (reference value: 2 to 3.7%); type: functional
[23] = system: MCF7; test: Induction of apoptosis in human MCF7 cells assessed as early apoptotic cells at 4 uM after 24 hrs by Annexin-V-FITC/propidium iodide staining based flow cytometric method (reference value: 2.36 to 2.86%); type: functional
[24] = system: MCF7; test: Induction of apoptosis in human MCF7 cells assessed as late apoptotic cells at 4 uM after 24 hrs by Annexin-V-FITC/propidium iodide staining based flow cytometric method (reference value: 2 to 3.7%); type: functional
[25] = system: MCF7; test: Induction of apoptosis in human MCF7 cells assessed as late apoptotic cells at 8 uM after 24 hrs by Annexin-V-FITC/propidium iodide staining based flow cytometric method (reference value: 2 to 3.7%); type: functional
[26] = system: MCF7; test: Induction of apoptosis in human MCF7 cells assessed as necrotic cells at 8 uM after 24 hrs by Annexin-V-FITC/propidium iodide staining based flow cytometric method (reference value: 2.35 to 2.49%); type: functional
[27] = system: MCF7; test: Induction of apoptosis in human MCF7 cells assessed as early apoptotic cells at 12 uM after 24 hrs by Annexin-V-FITC/propidium iodide staining based flow cytometric method (reference value: 2.36 to 2.86%); type: functional
[28] = system: MCF7; test: Induction of apoptosis in human MCF7 cells assessed as late apoptotic cells at 12 uM after 24 hrs by Annexin-V-FITC/propidium iodide staining based flow cytometric method (reference value: 2 to 3.7%); type: functional
[29] = system: MCF7; test: Induction of apoptosis in human MCF7 cells assessed as necrotic cells at 12 uM after 24 hrs by Annexin-V-FITC/propidium iodide staining based flow cytometric method (reference value: 2.35 to 2.49%); type: functional
[30] = system: MCF7; test: Upregulation of CDK1 expression in human MCF7 cells at 0.5 to 2 uM after 24 hrs by Western blot analysis; type: functional, cell-based
[31] = system: MCF7; test: Down regulation of cyclin A expression in human MCF7 cells at 0.5 to 2 uM after 24 hrs by Western blot analysis; type: functional, cell-based
[32] = system: MCF7; test: Down regulation of cyclin B1 expression in human MCF7 cells at 0.5 to 2 uM after 24 hrs by Western blot analysis; type: functional, cell-based
[33] = system: MCF7; test: Down regulation of cyclin D1 expression in human MCF7 cells at 0.5 to 2 uM after 24 hrs by Western blot analysis; type: functional, cell-based
[34] = species: Homo sapiens; test: Induction of tubulin depolymerization in human MCF7 cells at 0.5 to 1 uM after 12 hrs by DAPI staining based confocal microscopic analysis; type: cell-based

Structure (SMILES): COc1cc([C@@H]2c3cc4c(cc3[C@H](OC(=O)CN3CCN(c5ccc(Cl)c(Cl)c5)CC3)[C@H]3COC(=O)[C@H]23)OCO4)cc(OC)c1OC
- IC50 [1]: 5.1 µM
- IC50 [2]: 2.78 µM
- IC50 [3]: 7.93 µM
- IC50 [4]: > 100 µM
- Activity [5]: 38.07%
- Activity [6]: 24.21%
- Activity [7]: 4.21 - 20.78%
- Activity [8]: 60.98 - 69.25%
- Activity [9]: 10.65%
- Activity [10]: 81.03%
- Activity [11]: 46.58%
- Activity [12]: 23.99%
- Activity [13]: 29.43%
- Activity [14]: 29.54%
- Activity [15]: 26.13%
- Activity [16]: 44.13%
- Activity [17]: 8.51%
- Activity [18]: 5.92%
- Activity [19]: 85.57%
- viability at 2 µM [20]: 81.2%
- Activity [21]: 10.1%
- Activity [22]: 6.11%
- Activity [23]: 11.4%
- Activity [24]: 10.5%
- Activity [25]: 14%
- Activity [26]: 3.45%
- Activity [27]: 17.5%
- Activity [28]: 20.4%
- Activity [29]: 6.91%
- Activity [30]: Active
- Activity [31]: Active
- Activity [32]: Active
- Activity [33]: Active
- Activity [34]: Active
